# Source: ChEMBL document CHEMBL4513216, “Probing the Open Global Health Chemical Diversity Library for Multistage-Active Starting Points for Next-Generation Antimalarials” (ACS Infect Dis, 2020)
# Test: Toxicity liver stage against HepG2, at 10uM
# Assay type: cell-based
# Design: test concentration 10 uM, cell line HepG2-A16-CD81EGFP
# Details: human, HepG2-A16-CD81EGFP cells; read-out: INHIBITION
# Method in brief: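 Uninfected HepG2-A16-CD81EGFP cells, 3 × 10^3 per well, 1536-well, plated on prespotted compound at 10 μM final, parasite-free screening media added to match infected plates; puromycin 10 μM positive, DMSO 0.5% negative; run in parallel with 48 h PbLuc assay at 37 °C, 5% CO2; viability by CellTiter-Glo luminescence, normalized to controls.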
row,SMILES,cytotoxicity at 10 µM [%]
1,CN1C(=O)C[C@H]2[C@H]1CCN2Cc1cccc(C#N)c1,-75.6
2,O=C(O)c1ccc2ccc(N3CCN(CC4CC4)CC3)n2c1,7.25
3,C=c1occc1=C1NC(c2cccc(CN3CCOCC3)c2)=NO1,-5.92
4,Cc1cccc2c1NC1(CCCC1)NC2=O,-48.5
5,CO[C@H]1CCN(S(=O)(=O)c2cccnc2)[C@@H]2CN(CC3CC3)C[C@H]12,-73.5
6,COCCC(Cc1cccc(Br)c1)C(N)=O (centres undefined),8.42
7,CC(C)(O)CSCCNCc1ccc(Cl)c2cccnc12,-8.87
8,CNS(=O)(=O)c1cccc(CNc2ccc(C#N)cn2)c1,-4.36
9,CC1CCN(c2cncc(CCC3CCCN3)n2)CC1 (centres undefined),4.52
10,CN(C)C(=O)NC1COC2(CCN(C(=O)c3ccc(Cl)cc3)CC2)C1 (centres undefined),0.994
11,CC(C)(C)C(=O)NCc1cnn2ccccc12,-10.6
12,CCC1c2ccsc2CCN1C(=O)NCc1cc(C)on1 (centres undefined),-10.2
13,Cc1cccc(CO[C@@H]2CO[C@@]3(CCN(S(=O)(=O)N(C)C)C3)C2)n1,4.14
14,Fc1cccc(CN2CCN(Cc3cscn3)CC2)c1,-0.612
15,CC(C)(C)c1nc(NS(=O)(=O)c2ccc(F)cc2)no1,4.71
16,CCNC(c1ccc(OC)cc1)c1cccnc1 (centres undefined),-3.54
17,C=Cc1cccc(CN(Cc2cnn(C)c2)C2CC2)c1,3
18,COCC1(C(=O)N[C@H]2CN(c3noc(C)n3)C[C@@H]2C2CC2)CCC1,-135
19,O=C(NCC1CC1)C1=NOC2(CCN(S(=O)(=O)Cc3ccccc3)C2)C1 (centres undefined),-2.1
20,COc1cccc(CNCc2nc3ccccc3c(=O)[nH]2)c1,1.26
21,CC(C)Cc1ncc2c(n1)CN(c1cc(NC3CC3)nc(N)n1)C2,-5.82
22,COCCN1CC(c2nc(CC3CCN(C)CC3)no2)CCC1=O (centres undefined),2.06

row,SMILES,cytotoxicity at 10 µM [%]
1,Cc1cc(CCC2CN(Cc3ccccc3C(=O)O)CCO2)ncn1 (centres undefined),-19.9
2,OC1(CNc2ccc(F)cc2)CCNCC1,2.4
3,CN(Cc1cnn(C)c1)C(=O)NCCc1ccc2c(c1)OCO2,-12.4
4,O=C(c1ccco1)N1CC[C@@H]2O[C@@H](COCCN3CCCC3)CC[C@@H]21,-76.8
5,CCCc1cc(CNC2CCN(c3cc(C)nc(N)n3)CC2)on1,-6.17
6,COCCn1ccnc1-c1cc(CN2CCCCC2)cs1,-151
7,CN(CC(=O)N1CC(C)(C)[C@](O)(C2CC2)C1)Cc1cccnc1,-52
8,CCc1[nH]ncc1C(=O)N1CCN(c2nc(C)cc(OC)n2)CC1,3.51
9,CCS(=O)(=O)NC[C@]12COC[C@H]1CN(Cc1ccsc1)C2,6.37
10,Cc1cnn(C2CN(c3ncnc4[nH]ccc34)C2)c1,8
11,O=C1CC[C@@H]2[C@@H](CCN2S(=O)(=O)C2CC2)N1CC1CC1,-79.4
12,CN1CCN(C[C@H]2CN3CC[C@H]2C[C@@H]3CNC(=O)c2ccco2)CC1,-6.35
13,Cc1cc(C(=O)NCc2c(C)nn(C)c2C)nc(N2CCOCC2)n1,0.0436
14,c1ccc2sc(CN3CCOC(Cn4cncn4)C3)nc2c1 (centres undefined),-0.489
15,O=c1cc(CN2CCCC2)nc2n1CCCN(S(=O)(=O)C1CC1)C2,-3.56
16,CCN1CC2(CC1=O)CN(C(=O)c1ccco1)CCN(C(=O)N(C)C)C2 (centres undefined),-8.37
17,Cn1cc(CC2CC(=O)N(Cc3ccccc3OC(F)F)C2=O)cn1 (centres undefined),2.21
18,COc1ccc(NC(=O)CSc2nncn2-n2cccc2)c(OC)c1,-2.74
19,CN1CC(=O)N(C2CCCNC2)Cc2c(NC3CCC3)ncnc21 (centres undefined),3.96
20,CC(=O)N1CCC(NC2(Cc3cc(CN(C)C)on3)COC2)CC1,-1.38
21,O=S(=O)(CCCS(=O)(=O)c1ccc2c(c1)OCCCO2)c1ccccc1,-2.76
22,CC(=O)N1CCC(=O)N(C2CCCC2)Cc2ccccc21,-6.09

row,SMILES,cytotoxicity at 10 µM [%]
1,Cc1noc(C)c1-c1cccc(CC2CCN(C(=O)c3cscn3)C2)n1 (centres undefined),-6.66
2,Cc1oc(C(C)C)cc1C(=O)N1C[C@@H]2CC[C@H]1CN(c1ncccn1)C2,-126
3,CC(O)CN1CCN(Cc2coc(-c3ccccc3)n2)CC1 (centres undefined),-5.93
4,CCC(=O)N1CCc2nc(N3CCOCC3)nc(N(C)C)c2CC1,28.9
5,O=C(CCc1ccco1)N1CCC(Oc2ccccc2)(C(=O)O)CC1,1.46
6,CCn1ccc(C(=O)N2CCOC(c3nc(-c4cccs4)no3)C2)n1 (centres undefined),10.9
7,Cc1nc(C(=O)N2CCCC(n3cncn3)C2)cs1 (centres undefined),5.7
8,OCC1(O)CCN(Cc2noc(-c3ccccc3)n2)CC1,-0.0739
9,NC1CCC(n2cc(C(=O)NC3CCc4ccccc4C3)nn2)CC1 (centres undefined),-4.42
10,CCN(C)[C@H]1CN(C(=O)c2cccc(N3CCS(=O)(=O)CC3)c2)C[C@@H]1O,-5.62
11,COc1cc(C(=O)Nc2nc(C)no2)cc(OC)c1Br,-8.78
12,Cc1ccc(C(C)C(=O)N2CCCN(Cc3cscn3)CC2)cc1 (centres undefined),-5.31
13,Cc1cc(NC(=O)CN2CCCC(Cn3cncn3)C2)on1 (centres undefined),1.68
14,Cn1nnc2c1C(COCC1CC1)CN(Cc1ccoc1)C2 (centres undefined),2.49
15,COCC1CN(Cc2c(C)noc2C)Cc2cn(C)nc21 (centres undefined),13.2
16,CN(Cc1cnn(C)c1)C(=O)C1CCCN1Cc1ccccn1 (centres undefined),-25.8
17,CCOc1cccnc1C(=O)N1CCCN(c2nc(C)cs2)CC1,5.6
18,Cc1ccc(C(=O)N2CC(=O)N(Cc3cccs3)CC(O)C2)cc1 (centres undefined),-5.46
19,Cc1ccc(CN2CC[C@@H]3[C@@H](CO[C@H]3CN(C)C)C2)o1,-130
20,CC(Cc1ccc(Cl)cc1)N(C)C(=O)NCCS(C)(=O)=O (centres undefined),0.606
21,CCC(CO)N(Cc1cccc(-n2cccn2)c1)Cc1ccccn1 (centres undefined),6.95
22,Cc1ccc(C2(CN3CCN(Cc4cnc(C)n4C)CC3)CC2)cc1,-3.99

row,SMILES,cytotoxicity at 10 µM [%]
1,O=C(Cc1ccccn1)N1CCN2C[C@H](Oc3cncnc3)C[C@H]2C1,-73
2,N#CCCN(Cc1ccco1)C(=O)CN1CCCC1c1cccs1 (centres undefined),-2.56
3,CC(C)C(=O)N1CCC[C@]2(C(=O)N(C)C)CN(c3ccccn3)C[C@@H]2C1,30.7
4,Cc1cccc(OCC2CCCN(C(=O)Cn3ccccc3=O)C2)c1 (centres undefined),-0.503
5,CN(C)S(=O)(=O)N1CC(c2ccnc(Nc3ccccn3)n2)C1,8.84
6,N#Cc1cccc(N2CCC(CO)(CCc3ccccc3)CC2)n1,-48
7,Cc1cccc(-c2cc(C(=O)O)sn2)c1,-0.475
8,CCC(CO)N(Cc1ccc(F)cc1)Cc1c(C)nn(C)c1Cl (centres undefined),8.64
9,O=C(O)C1(Cc2cccc(-c3ccc(F)cc3)c2)CCOCC1,-24.1
10,CCO[C@H]1C[C@@H](O)C12CCN(C1CCN(c3ccccc3C)CC1)CC2,9.9
11,CCc1nc(C2CCCN2C(=O)c2cnns2)no1 (centres undefined),1.04
12,CCn1cncc1CN(Cc1ccc(OC)cc1OC)CC1CCCO1 (centres undefined),-18
13,CC(C)C(C)N(Cc1cnc2ccccc2n1)Cc1ccco1 (centres undefined),14.7
14,CC1(C)CN(CC(=O)NCc2ccccc2F)C[C@]1(C)O,-1.84
15,O=C(NC1CCCC1)NC1CCC(C(=O)N2CCSCC2)CC1 (centres undefined),3.58
16,CC(NC(=O)CN(C)S(C)(=O)=O)c1nnc2n1CCCCC2 (centres undefined),-10.2
17,Cc1nc(CN2CCCCC2CCc2cccs2)co1 (centres undefined),-2.36
18,F[C@@H]1CN(Cc2nccs2)C[C@@H]1OCc1nc2cnccc2[nH]1,4.15
19,CCc1cc(N2CCC(N3CCSCC3)CC2)n2nccc2n1,0.998
20,Cc1cccc(CNC(=O)Nc2cc(C(F)(F)F)c[nH]c2=O)n1,0.488
21,CC(C)(C)c1n[nH]cc1CNCC1CCN(CC(F)(F)F)C1 (centres undefined),3.5
22,O=C(O)CCn1ccc(=O)c2ccccc21,0.148

row,SMILES,cytotoxicity at 10 µM [%]
1,CCOCc1cnc2n1CCN(C(=O)c1ccccc1)C2C (centres undefined),-103
2,Cc1cccc(CC2CCCN(C(=O)Cc3csc(C)n3)C2)n1 (centres undefined),-26.5
3,CCCNC(=O)NC(=O)CNc1c(F)cccc1N1CCCC1,0.266
4,CCc1nccn1-c1nccnc1C1CCCN(C(=O)COC)C1 (centres undefined),-21.5
5,CNC(=O)C1CCCN(C(=O)c2cncs2)C1 (centres undefined),4.94
6,COCC(=O)N1CCC(c2cccc(Cc3ccc(F)cc3)n2)CC1,10.3
7,O=C(NCC1CC1)[C@@H]1CCO[C@@H]2CCN(c3ncccn3)C[C@@H]21,7.64
8,CN1C(=O)CCN(C(=O)C2CCCCC2)c2ccccc21,20.8
9,O=C(CN1CCCS1(=O)=O)Nc1ccc(OC2CCCC2)c(Cl)c1,-8.87
10,COCCN(Cc1nccs1)c1nc2c(s1)c(C)nn2C,-47.6
11,Cc1ccnc(NC(=O)c2cncc(C3CCNCC3)n2)c1,-9.48
12,CCn1cc(NC(=O)C2CCC(=O)N2Cc2ccc(C)o2)cn1 (centres undefined),-2.92
13,N#Cc1ccc(C(=O)N2CC[C@H]3[C@H]2CCN3CC2CCOCC2)cc1,-5.19
14,Cc1ccc(CS(=O)(=O)N2CC[C@H]3[C@H]2CC(=O)N3C)cc1,-7.33
15,COCCN1CCN(Cc2nc3c(s2)CCCC3)[C@H]2CS(=O)(=O)C[C@H]21,6.81
16,O=c1cc(Cn2cncn2)nc2n1CCCN(CCN1CCCC1)C2,2.78
17,COc1c(CNCc2cccc(Cn3cccn3)c2)c(C)nn1C,1.33
18,O=C(O)CCC(=O)N1CCN(CC2CC2)c2ncccc2C1,-101
19,COCCN1CCCC2(CCN(c3ncnc(C)c3C)C2)C1=O (centres undefined),33.4
20,CC(C)C(=O)N1CCCC1c1nc(N(C)C)ncc1-c1ccc(Cl)cc1 (centres undefined),20.1
21,COCC(NC(=O)c1cn2ccsc2n1)c1ccnn1C (centres undefined),-47.8
